Values after ≈ are worked out from the molar mass of the structure shown.
Assays:
Brevundimonas diminuta = experiment: Antibacterial activity against Pseudomonas diminuta IAM 1513 assessed as growth inhibition after 24 hrs by plate dilution method; type: functional; details: IAM 1513, 24 h
Procedure, shortened: (§1)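 MIC determined by standard plate dilution in defined medium […], plates incubated 37 °C for 24 h.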

Micrococcus luteus = experiment: Antibacterial activity against Sarcina lutea ATCC 9341 assessed as growth inhibition after 24 hrs by plate dilution method; type: functional; details: ATCC 9341, 24 h; procedure, shortened: as §1
Staphylococcus aureus = experiment: Antibacterial activity against Staphylococcus aureus ATCC 6538P assessed as growth inhibition after 24 hrs by plate dilution method; type: functional; procedure, shortened: as §1
[1] = Drug metabolism in mouse liver microsomes assessed as fluorouracil release by measuring antibacterial activity against Staphylococcus aureus 209P at 200 ug after 4 hrs by thin layer cup method in presence of NADPH; type: ADME
Procedure, shortened: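 Mouse liver microsomes in 10 mM phosphate buffer pH 7.4, 1.15% KCl (25% homogenate equivalent); 0.8 mL suspension, 0.1 mL of 50 mM NADPH stock, 200 µg isomer, made to 1 mL; 37 °C, 4 h. After CHCl3 extraction of unchanged substrate, FU in neutralized aqueous phase bioassayed against S. aureus 209P by thin-layer-cup method.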

Proteus vulgaris = experiment: Antibacterial activity against Proteus vulgaris IFO 3045 assessed as growth inhibition after 24 hrs by plate dilution method; type: functional; details: IFO 3045, 24 h; procedure, shortened: as §1
Escherichia coli = experiment: Antibacterial activity against Escherichia coli NIHJ assessed as growth inhibition after 24 hrs by plate dilution method; type: functional; procedure, shortened: as §1
Rattus norvegicus [2] = experiment: Toxicity in Donryu rat allografted with rat AH-130 cells assessed as body weight at 90 mg/kg, ip administered daily for 7 days starting 24 hrs after tumor inoculation measured on 10th day post-tumor inoculation (reference value: 64.1 gms); type: organism-based; parameters: dose 90 mg/kg, route intraperitoneal; details: in vivo
Procedure, shortened: (§2)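 Male Donryu rats (120 ± 5 g) inoculated s.c. in inguinal region with 5×10^6 AH-130 carcinoma or Yoshida sarcoma cells per rat; drug 90 mg/kg i.p. daily for 7 days starting 24 h later; six animals per group. Body weight and tumor weight measured on day 10 after inoculation; tumor weight compared with untreated control group to give % inhibition.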

[3] = Antitumor activity against rat AH-130 cells allografted in Donryu rat assessed as inhibition of tumor growth at 90 mg/kg, ip administered daily for 7 days starting 24 hrs after tumor inoculation measured on 10th day post-tumor inoculation; type: functional; details: route intraperitoneal, read-out: TGI; procedure, shortened: as §2
Rattus norvegicus [4] = experiment: Toxicity in Donryu rat allografted with rat Yoshida cells assessed as body weight at 90 mg/kg, ip administered daily for 7 days starting 24 hrs after tumor inoculation measured on 10th day post-tumor inoculation (reference value: 53 gms); type: organism-based; parameters: dose 90 mg/kg, route intraperitoneal; details: in vivo; procedure, shortened: as §2
YOSHIDA [5] = experiment: Antitumor activity against rat Yoshida cells allografted in Donryu rat assessed as tumor weight at 90 mg/kg, ip administered daily for 7 days starting 24 hrs after tumor inoculation measured on 10th day post-tumor inoculation (reference value: 3.65 +/- 0.60 gms); type: functional; details: route intraperitoneal; procedure, shortened: as §2
Bacillus subtilis = experiment: Antibacterial activity against Bacillus subtilis ATCC 6633 assessed as growth inhibition after 24 hrs by plate dilution method; type: functional; details: ATCC 6633, 24 h; procedure, shortened: as §1
Klebsiella pneumoniae = experiment: Antibacterial activity against Klebsiella pneumoniae ATCC 10031 assessed as growth inhibition after 24 hrs by plate dilution method; type: functional; details: ATCC 10031, 24 h; procedure, shortened: as §1
Micrococcus flavus = experiment: Antibacterial activity against Micrococcus flavus ATCC 10240 assessed as growth inhibition after 24 hrs by plate dilution method; type: functional; details: ATCC 10240, 24 h; procedure, shortened: as §1
YOSHIDA [6] = experiment: Antitumor activity against rat Yoshida cells allografted in Donryu rat assessed as inhibition of tumor growth at 90 mg/kg, ip administered daily for 7 days starting 24 hrs after tumor inoculation measured on 10th day post-tumor inoculation; type: functional; details: route intraperitoneal, read-out: TGI; procedure, shortened: as §2
[7] = Drug metabolism in mouse liver microsomes assessed as fluorouracil release by measuring antibacterial activity against Staphylococcus aureus 209P at 200 ug after 4 hrs by thin layer cup method; type: ADME
Procedure, shortened: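 Mouse liver microsome fraction suspended in 10 mM phosphate buffer pH 7.4 with 1.15% KCl (equivalent to 25% homogenate); 0.8 mL suspension plus 200 µg isomer in 1 mL, no NADPH, 37 °C for 4 h. Unchanged substrate removed by CHCl3 extraction; released FU in neutralized aqueous layer quantified by antibacterial activity against S. aureus 209P, thin-layer-cup method.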

[8] = Antitumor activity against rat AH-130 cells allografted in Donryu rat assessed as tumor weight at 90 mg/kg, ip administered daily for 7 days starting 24 hrs after tumor inoculation measured on 10th day post-tumor inoculation (reference value: 4.73 +/- 1.19 gms); type: functional; details: route intraperitoneal; procedure, shortened: as §2

Compound: O=c1[nH]c(=O)n([C@H]2CCCO2)cc1F
- MIC (Brevundimonas diminuta): > 1000 µM
- MIC (Micrococcus luteus): 6 µM (≈ 1.2 µg/mL)
- MIC (Staphylococcus aureus): 12 µM (≈ 2.4 µg/mL)
- Drug metabolism [1]: 10.32 µg/mL
- MIC (Proteus vulgaris): > 1000 µM
- MIC (Escherichia coli): > 1000 µM
- Activity (Rattus norvegicus [2]): 40.2 g
- inhibition in vivo at 90 mg/kg [3]: 61.5%
- Activity (Rattus norvegicus [4]): 42 g
- Activity (YOSHIDA [5]): 2.42 g
- MIC (Bacillus subtilis): 780 µM (≈ 156 µg/mL)
- MIC (Klebsiella pneumoniae): > 1000 µM
- MIC (Micrococcus flavus): 750 µM (≈ 150 µg/mL)
- inhibition in vivo at 90 mg/kg (YOSHIDA [6]): 33.7%
- Drug metabolism [7]: 0.51 µg/mL
- Activity [8]: 1.82 g

Compound: O=c1[nH]cc(F)c(=O)[nH]1 [FLUOROURACIL]
- MIC (Brevundimonas diminuta): > 1000 µM
- MIC (Micrococcus luteus): 0.0723 µM (≈ 0.0094 µg/mL)
- MIC (Staphylococcus aureus): 0.0723 µM (≈ 0.0094 µg/mL)
- MIC (Proteus vulgaris): 18.5 µM (≈ 2.41 µg/mL)
- MIC (Escherichia coli): 18.6 µM (≈ 2.42 µg/mL)
- MIC (Bacillus subtilis): 4.62 µM (≈ 0.601 µg/mL)
- MIC (Klebsiella pneumoniae): 601 µM (≈ 78.2 µg/mL)
- MIC (Micrococcus flavus): 0.00425 µM (≈ 0.000553 µg/mL)

Compound: O=c1[nH]c(=O)n([C@@H]2CCCO2)cc1F
- MIC (Brevundimonas diminuta): > 1000 µM
- MIC (Micrococcus luteus): 12 µM (≈ 2.4 µg/mL)
- MIC (Staphylococcus aureus): 12 µM (≈ 2.4 µg/mL)
- Drug metabolism [1]: 13.16 µg/mL
- MIC (Proteus vulgaris): > 1000 µM
- MIC (Escherichia coli): > 1000 µM
- Activity (Rattus norvegicus [2]): 33 g
- inhibition in vivo at 90 mg/kg [3]: 71.9%
- Activity (Rattus norvegicus [4]): 39.3 g
- Activity (YOSHIDA [5]): 2.17 g
- MIC (Bacillus subtilis): > 1000 µM
- MIC (Klebsiella pneumoniae): > 1000 µM
- MIC (Micrococcus flavus): 375 µM (≈ 75.1 µg/mL)
- inhibition in vivo at 90 mg/kg (YOSHIDA [6]): 40.6%
- Drug metabolism [7]: 0.72 µg/mL
- Activity [8]: 1.33 g

Compound: O=c1[nH]c(=O)n(C2CCCO2)cc1F (racemic) [TEGAFUR]
- MIC (Brevundimonas diminuta): > 1000 µM
- MIC (Micrococcus luteus): 12 µM (≈ 2.4 µg/mL)
- MIC (Staphylococcus aureus): 12 µM (≈ 2.4 µg/mL)
- MIC (Proteus vulgaris): > 1000 µM
- MIC (Escherichia coli): > 1000 µM
- Activity (Rattus norvegicus [2]): 33 g
- inhibition in vivo at 90 mg/kg [3]: 51.4%
- Activity (Rattus norvegicus [4]): 33.2 g
- Activity (YOSHIDA [5]): 2.23 g
- MIC (Bacillus subtilis): 780 µM (≈ 156 µg/mL)
- MIC (Klebsiella pneumoniae): > 1000 µM
- MIC (Micrococcus flavus): 750 µM (≈ 150 µg/mL)
- inhibition in vivo at 90 mg/kg (YOSHIDA [6]): 38.9%
- Activity [8]: 2.3 g

— ChEMBL document CHEMBL3271939, “Studies of antitumor agents. 1. Resolution of racemic 1-(tetrahydro-2-furanyl)-k-fluorouracil into the R and S isomers and examination of the biological activities of the isomers” (J Med Chem, 1977)
